Data from ChEMBL document CHEMBL1629486, “Antimicrobial, antitumor and 5α-reductase inhibitor activities of some hydrazonoyl substituted pyrimidinones” (Eur J Med Chem, 2010).

What was measured:
[1] = tested on: RXF 393; assay: Growth inhibition of human RXF393 cells assessed as cell growth at 1 M after 48 hrs by sulforhodamine B assay; type: functional; parameters: scale not given: the % may be the effect or the level left
Procedure, shortened: (§1)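 NCI 60-cell panel screen, single dose (1.0 M as printed). Cells grown in RPMI 1640 with 5% fetal bovine serum and 2 mM L-glutamine, seeded at 5000–40,000 cells/well, preincubated 24 h at 37 °C in 5% CO2 at 100% humidity, then exposed to compound for 48 h. Sulforhodamine B staining read-out. Result given as growth percent: 100 = no inhibition, 0 = no net growth, negative = lethality.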

[2] = tested on: SN12C; assay: Growth inhibition of human SN12C cells assessed as cell growth at 1 M after 48 hrs by sulforhodamine B assay; type: functional; parameters: scale not given: the % may be the effect or the level left; procedure, shortened: as §1
[3] = tested on: MCF7; assay: Growth inhibition of human MCF7 cells assessed as cell growth at 1 M after 48 hrs by sulforhodamine B assay; type: functional; parameters: scale not given: the % may be the effect or the level left
Procedure, shortened: (§2)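 NCI 60-cell screen at a single high dose. Cells are grown in RPMI 1640 with 5% FBS and 2 mM L-glutamine, then plated at 5000–40,000 cells/well and held 24 h at 37 °C in 5% CO2 at 100% humidity. Drug is then added and plates are incubated another 48 h, with SRB staining as read-out. Results are given as growth percent (100 = no inhibition, 0 = no net growth, negative = lethality).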

[4] = tested on: Pseudomonas aeruginosa; assay: Antimicrobial activity against Pseudomonas aeruginosa at 1 to 5 ug/ml by agar well diffusion method; type: functional
Procedure, shortened: (§3)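 Agar well diffusion against bacteria and fungi. Inhibition zone is scored beyond the control: ++ 0.6–1.0 cm, + 0.1–0.5 cm, 0 no inhibition.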

[5] = Growth inhibition of human Hs 578T cells assessed as cell growth at 1 M after 48 hrs by sulforhodamine B assay; type: functional; parameters: scale not given: the % may be the effect or the level left; procedure, shortened: as §2
[6] = tested on: HCC 2998; assay: Growth inhibition of human HCC2998 cells assessed as cell growth at 1 M after 48 hrs by sulforhodamine B assay; type: functional; parameters: scale not given: the % may be the effect or the level left; procedure, shortened: as §2
[7] = tested on: SR; assay: Growth inhibition of human SR cells assessed as cell growth at 1 M after 48 hrs by sulforhodamine B assay; type: functional; parameters: scale not given: the % may be the effect or the level left; procedure, shortened: as §1
[8] = tested on: NCI-H460; assay: Growth inhibition of human NCI-H460 cells assessed as cell growth at 1 M after 48 hrs by sulforhodamine B assay; type: functional; parameters: scale not given: the % may be the effect or the level left; procedure, shortened: as §2
[9] = tested on: SNB-75; assay: Growth inhibition of human SNB75 cells assessed as cell growth at 1 M after 48 hrs by sulforhodamine B assay; type: functional; parameters: scale not given: the % may be the effect or the level left; procedure, shortened: as §1
[10] = tested on: K562; assay: Growth inhibition of human K562 cells assessed as cell growth at 1 M after 48 hrs by sulforhodamine B assay; type: functional; parameters: scale not given: the % may be the effect or the level left; procedure, shortened: as §2
[11] = tested on: UACC-62; assay: Growth inhibition of human UACC62 cells assessed as cell growth at 1 M after 48 hrs by sulforhodamine B assay; type: functional; parameters: scale not given: the % may be the effect or the level left; procedure, shortened: as §1
[12] = tested on: OVCAR-8; assay: Growth inhibition of human OVCAR8 cells assessed as cell growth at 1 M after 48 hrs by sulforhodamine B assay; type: functional; parameters: scale not given: the % may be the effect or the level left; procedure, shortened: as §2
[13] = Growth inhibition of human […] cells assessed as cell growth at 1 M after 48 hrs by sulforhodamine B assay; type: functional; parameters: scale not given: the % may be the effect or the level left; procedure, shortened: as §2
[14] = tested on: Malme-3M; assay: Growth inhibition of human MALME-3M cells assessed as cell growth at 1 M after 48 hrs by sulforhodamine B assay; type: functional; parameters: scale not given: the % may be the effect or the level left; procedure, shortened: as §2
[15] = tested on: MDA-MB-231; assay: Growth inhibition of human MDA-MB-231 cells assessed as cell growth at 1 M after 48 hrs by sulforhodamine B assay; type: functional; parameters: scale not given: the % may be the effect or the level left; procedure, shortened: as §2
[16] = tested on: U-251; assay: Growth inhibition of human U251 cells assessed as cell growth at 1 M after 48 hrs by sulforhodamine B assay; type: functional; parameters: scale not given: the % may be the effect or the level left; procedure, shortened: as §1
[17] = tested on: Aspergillus fumigatus; assay: Antimicrobial activity against Aspergillus fumigatus at 1 to 5 ug/ml by agar well diffusion method; type: functional; procedure, shortened: as §3
[18] = tested on: Rattus norvegicus; assay: Effect on circulating testosterone and dihydrotestosterone level in sc dosed Sprague-Dawley rat by radioimmunoassay; type: functional
Procedure, shortened: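 Rats were given a range of doses of the 5α-reductase inhibitors. Serum testosterone and DHT were measured by radioimmunoassay with specific antisera, without prior chromatography. Serum (0.5 mL) was extracted with 2 mL peroxide-free diethyl ether by shaking for 60 s. Levels were compared with vehicle-treated controls, and ED50 was derived.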

[19] = tested on: A549; assay: Growth inhibition of human A549 cells assessed as cell growth at 1 M after 48 hrs by sulforhodamine B assay; type: functional; parameters: scale not given: the % may be the effect or the level left; procedure, shortened: as §2
[20] = tested on: UO-31; assay: Growth inhibition of human UO31 cells assessed as cell growth at 1 M after 48 hrs by sulforhodamine B assay; type: functional; parameters: scale not given: the % may be the effect or the level left; procedure, shortened: as §1
[21] = tested on: NCI-H522; assay: Growth inhibition of human NCI-H522 cells assessed as cell growth at 1 M after 48 hrs by sulforhodamine B assay; type: functional; parameters: scale not given: the % may be the effect or the level left; procedure, shortened: as §2
[22] = tested on: NCI-H226; assay: Growth inhibition of human NCI-H226 cells assessed as cell growth at 1 M after 48 hrs by sulforhodamine B assay; type: functional; parameters: scale not given: the % may be the effect or the level left; procedure, shortened: as §2
[23] = tested on: CAKI-1; assay: Growth inhibition of human Caki1 cells assessed as cell growth at 1 M after 48 hrs by sulforhodamine B assay; type: functional; parameters: scale not given: the % may be the effect or the level left; procedure, shortened: as §2
[24] = tested on: UACC-257; assay: Growth inhibition of human UACC257 cells assessed as cell growth at 1 M after 48 hrs by sulforhodamine B assay; type: functional; parameters: scale not given: the % may be the effect or the level left; procedure, shortened: as §1
[25] = tested on: MDA-MB-468; assay: Growth inhibition of human MDA-MB-468 cells assessed as cell growth at 1 M after 48 hrs by sulforhodamine B assay; type: functional; parameters: scale not given: the % may be the effect or the level left; procedure, shortened: as §2
[26] = tested on: SF-268; assay: Growth inhibition of human SF268 cells assessed as cell growth at 1 M after 48 hrs by sulforhodamine B assay; type: functional; parameters: scale not given: the % may be the effect or the level left; procedure, shortened: as §1
[27] = tested on: SK-MEL-28; assay: Growth inhibition of human SK-MEL-28 cells assessed as cell growth at 1 M after 48 hrs by sulforhodamine B assay; type: functional; parameters: scale not given: the % may be the effect or the level left; procedure, shortened: as §1
[28] = tested on: SK-OV-3; assay: Growth inhibition of human SKOV3 cells assessed as cell growth at 1 M after 48 hrs by sulforhodamine B assay; type: functional; parameters: scale not given: the % may be the effect or the level left; procedure, shortened: as §1
[29] = tested on: KM12; assay: Growth inhibition of human KM12 cells assessed as cell growth at 1 M after 48 hrs by sulforhodamine B assay; type: functional; parameters: scale not given: the % may be the effect or the level left; procedure, shortened: as §2
[30] = tested on: NCI-H322M; assay: Growth inhibition of human NCI-H322M cells assessed as cell growth at 1 M after 48 hrs by sulforhodamine B assay; type: functional; parameters: scale not given: the % may be the effect or the level left; procedure, shortened: as §2
[31] = tested on: SK-MEL-2; assay: Growth inhibition of human SK-MEL-2 cells assessed as cell growth at 1 M after 48 hrs by sulforhodamine B assay; type: functional; parameters: scale not given: the % may be the effect or the level left; procedure, shortened: as §1
[32] = tested on: Escherichia coli; assay: Antimicrobial activity against Escherichia coli at 1 to 5 ug/ml by agar well diffusion method; type: functional; procedure, shortened: as §3
[33] = tested on: NCI/ADR-RES; assay: Growth inhibition of human NCI/ADR-RES cells assessed as cell growth at 1 M after 48 hrs by sulforhodamine B assay; type: functional; parameters: scale not given: the % may be the effect or the level left; procedure, shortened: as §2
[34] = organism: Rattus norvegicus; assay: Acute toxicity in albino rat; type: organism-based; conditions: in vivo
Procedure, shortened: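 Male albino rats received injections of increasing doses. LD50 and LD90, the doses killing 50% and 90% of the animals, were calculated by the Austen and Brocklehurst method.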

[35] = tested on: COLO 205; assay: Growth inhibition of human COLO205 cells assessed as cell growth at 1 M after 48 hrs by sulforhodamine B assay; type: functional; parameters: scale not given: the % may be the effect or the level left; procedure, shortened: as §2
[36] = tested on: CCRF-CEM; assay: Growth inhibition of human CCRF-CEM cells assessed as cell growth at 1 M after 48 hrs by sulforhodamine B assay; type: functional; parameters: scale not given: the % may be the effect or the level left; procedure, shortened: as §2

Row | Compound | Activity [1] [%] | Activity [2] [%] | Activity [3] [%] | diameter of the inhibition zone (DIZ) [4] [cm] | Activity [5] [%] | Activity [6] [%] | Activity [8] [%] | Activity [9] [%] | Activity [10] [%] | Activity [11] [%] | Activity [12] [%] | Activity [13] [%] | Activity [14] [%] | Activity [15] [%] | Activity [16] [%] | diameter of the inhibition zone (DIZ) [17] [cm] | ED50 [18] [mg/kg] | Activity [19] [%] | Activity [22] [%] | Activity [23] [%] | further results
1 | CC(=O)c1ccc(N/N=C(\C(=O)c2ccc(Cl)cc2)c2nc(C)cc(=O)[nH]2)cc1 | 94.35 | 95.54 | 89.39 | 0 | 90.12 | 111.21 | 103.13 | 91.94 | 87.61 | 80.29 | 92.95 | 91.91 | 110.47 | 85.96 | 96.78 | 0 | 0.000698 | 94.61 | 111 | 95 | Activity [7]: 62.16%; Activity [20]: 75.87%; Activity [21]: 84.76%; Activity [24]: 99.94%; Activity [25]: 94.65%; Activity [26]: 95.91%; Activity [27]: 106.93%; Activity [28]: 95.27%; Activity [29]: 100.14%; Activity [30]: 100.21%; Activity [31]: 99.06%; diameter of the inhibition zone (DIZ) [32]: 0 cm; Activity [33]: 93.99%; LD50 [34]: 1.87034 mg/kg; LD90 [34]: 2.25087 mg/kg; Activity [35]: 121.73%
2 | Cc1ccc(N/N=C(\C(=O)c2ccc(Cl)cc2)c2nc(C)cc(=O)[nH]2)cc1 | 40.73 | 99.97 | 91.01 | 0 | 99.88 | 115.84 | 105.3 | 115.66 | 91.74 | 90.8 | 100.7 | 85.08 | 126.09 | 95.9 | 103.37 | 0 | 0.000173 | 100.03 | 107.41 | 112.71 | Activity [36]: -15.08%; Activity [7]: 84.35%; Activity [24]: 104.52%; Activity [26]: 107.28%; Activity [27]: 117.97%; Activity [28]: 115.86%; Activity [29]: 114.61%; Activity [30]: 106.17%; Activity [31]: 95.33%; diameter of the inhibition zone (DIZ) [32]: 0.6 cm; Activity [33]: 102.57%; LD50 [34]: 2.663 mg/kg; LD90 [34]: 4.35687 mg/kg; Activity [35]: 116.23%
3 | Cc1cc(=O)[nH]c(/C(=N/Nc2ccccc2)C(=O)c2ccc(Cl)cc2)n1 | 28.48 | 93.24 | 90.11 | 0 | 83.59 | 109.1 | 108.76 | 128.46 | 52.73 | 91.99 | 92.85 | 96.57 | 113.86 | 101.67 | 106.82 | 0 | 0.000211 | 92.54 | 108.67 | 103.86 | Activity [36]: 66.03%; Activity [20]: 116.06%; Activity [26]: 117.24%; Activity [27]: 110.14%; Activity [28]: 98.31%; Activity [29]: 101.95%; Activity [30]: 107.24%; Activity [31]: 102.42%; diameter of the inhibition zone (DIZ) [32]: 0.6 cm; Activity [33]: 105.88%; LD50 [34]: 2.11122 mg/kg; LD90 [34]: 3.24592 mg/kg; Activity [35]: 105.71%
